Source: ChEMBL document CHEMBL1131624, “Inhibitors of acyl-CoA:cholesterol O-acyltransferase. 2. Identification and structure-activity relationships of a novel series of N-alkyl-N-(heteroaryl-substituted benzyl)-N'-arylureas” (J Med Chem, 1998)
The source made the active and inactive calls. The rule behind the calls is not given here.

Columns and labels:
O-acyltransferase = O-acyltransferase (Oryctolagus cuniculus, UniProt G1SFD9); assay: In vitro inhibitory activity against Acyl coenzyme A:cholesterol acyltransferase (ACAT) in rabbit intestinal microsomes; parameters: species or system Intestine
In short: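 Enzyme source was mucosal microsomes from small intestine of cholesterol-fed rabbits, incubated with [1-¹⁴C]oleoyl-CoA (Heider method, minor modifications).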

[1] = biological target: T1, Sterol O-acyltransferase, Soat (Rattus norvegicus) (UniProt Q7TQM4+O70536); assay: Percentage reduction in total cholesterol level at <1 mg/kg; assay type: functional, organism-based
In short: (§1)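 Cholesterol-fed rats given compound orally as a dietary admixture in a cholesterol-enriched diet. Plasma total cholesterol compared with control and reported as percent reduction at the dose, or as ED50, the dose reducing plasma total cholesterol by 50% of the control value.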

[2] = biological target: T1, Sterol O-acyltransferase, Soat (Rattus norvegicus); assay: Effective dose to reduce plasma total cholesterol level by 50% of the control value in cholesterol fed rats; assay type: functional; in short: as §1
[3] = biological target: T1, Sterol O-acyltransferase, Soat (Rattus norvegicus); assay: Percentage reduction in total cholesterol level at >1 mg/kg; assay type: functional, organism-based; in short: as §1
Rattus norvegicus [4] = assay: Compound was evaluated for percent reduction in total cholesterol level at <0.32 mg/kg; assay type: functional; in short: as §1
Rattus norvegicus [5] = assay: Compound was evaluated for percent reduction in total cholesterol level at >0.1 mg/kg; assay type: functional; in short: as §1
Rattus norvegicus [6] = assay: Compound was evaluated for percent reduction in total cholesterol level at >1 mg/kg; Inactive; assay type: functional, organism-based; in short: as §1
Mus musculus = organism: Mus musculus; assay: Compound tested for inhibitory activity of foam cell formation in mouse peritoneal macrophages; assay type: functional
In short: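 Mouse peritoneal macrophages from nonstimulated mice, lavaged with PBS, plated 2 × 10⁶ cells/mL, adhered 2 h, then 18 h in 10% FBS-DMEM. Incubated 4 h at 37 °C with 0.2 mmol/L [1-¹⁴C]oleate–BSA, 30 µg/mL acetylated human LDL and compound (0.1% DMSO). Lipids extracted, TLC-separated, and cholesteryl [¹⁴C]oleate counted. Cell protein also measured. IC50 in nM.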

Rattus norvegicus [7] = organism: Rattus norvegicus; assay: Effective dose to reduce plasma total cholesterol level by 50% of the control value in cholesterol fed rats; Inactive; assay type: functional, organism-based; in short: as §1

O-acyltransferase, sequence (G1SFD9 1-524): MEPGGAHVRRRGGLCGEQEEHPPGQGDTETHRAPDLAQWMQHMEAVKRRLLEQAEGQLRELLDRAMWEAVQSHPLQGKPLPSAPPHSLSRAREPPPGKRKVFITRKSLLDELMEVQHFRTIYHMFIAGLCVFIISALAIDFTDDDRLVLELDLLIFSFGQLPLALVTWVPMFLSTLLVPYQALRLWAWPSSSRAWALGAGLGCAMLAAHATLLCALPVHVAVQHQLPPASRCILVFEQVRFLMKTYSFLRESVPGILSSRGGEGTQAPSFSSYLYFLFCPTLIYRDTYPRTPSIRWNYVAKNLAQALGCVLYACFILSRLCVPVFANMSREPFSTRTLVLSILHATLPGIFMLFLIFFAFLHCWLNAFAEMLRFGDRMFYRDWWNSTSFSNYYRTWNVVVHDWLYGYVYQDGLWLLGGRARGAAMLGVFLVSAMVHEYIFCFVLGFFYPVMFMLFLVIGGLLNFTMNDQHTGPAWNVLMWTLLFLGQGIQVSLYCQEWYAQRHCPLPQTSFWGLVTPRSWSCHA

| SMILES | IC50 (O-acyltransferase) [nM] | ED50 [2] [mg/kg] | further results |
| --- | --- | --- | --- |
| CSc1cc(C)nc(SC)c1NC(=O)N(Cc1ccccc1)Cc1cccc(-c2ccnn2C)c1 | 28 | < 1 | Reduction [1]: 88% |
| Cc1cc(C)c(NC(=O)N(Cc2ccc(-n3cccc3)cc2)C2CCCCCC2)c(C)c1 | 28 | < 1 | Reduction [1]: 51% |
| Cc1cc(C)c(NC(=O)N(Cc2ccc(-n3ccnn3)cc2)C2CCCCCC2)c(C)c1 | 42 | > 1 | Reduction [3]: 19% |
| CSc1cc(C)nc(SC)c1NC(=O)N(Cc1ccccc1)Cc1cccc(-c2cc[nH]n2)c1 | 99 | 0.046 |  |
| CCCCCCCN(Cc1ccc(CC(C)(C)C)cc1)C(=O)Nc1ccc(F)cc1F |  | 5 |  |
| Cc1cc(C)c(NC(=O)N(Cc2ccc(-n3cccn3)cc2)C2CCCCCC2)c(C)c1 | 70 | > 1 | Reduction (Rattus norvegicus [6]): inactive |
| CN(C)c1ccc(CN(Cc2cccc(-c3cc[nH]n3)c2)C(=O)Nc2c(F)cc(F)cc2F)cc1 | 12 | < 0.32 | Reduction (Rattus norvegicus [4]): 68% |
| Cc1cc(C)c(NC(=O)N(Cc2cccc(-c3ccnn3C)c2)C2CCCCCC2)c(C)c1 | 35 | > 1 | Reduction [3]: 34% |
| Cc1cc(C)c(NC(=O)N(Cc2cccc(-c3nn[nH]n3)c2)C2CCCCCC2)c(C)c1 | > 1000 |  |  |
| Cc1cc(C)c(NC(=O)N(Cc2cccc(-c3nnnn3C)c2)C2CCCCCC2)c(C)c1 |  | > 1 | Reduction [3]: 26% |
| Cc1cc(C)c(NC(=O)N(Cc2ccc(-c3ccccn3)cc2)C2CCCCCC2)c(C)c1 | 33 | > 1 | Reduction [3]: 46% |
| Cc1cc(C)c(NC(=O)N(Cc2cccc(-c3c[nH]cn3)c2)C2CCCCCC2)c(C)c1 |  | < 1 | Reduction [1]: 84% |
| Cc1cc(C)c(NC(=O)N(Cc2ccc(-c3n[nH]c(C)n3)cc2)C2CCCCCC2)c(C)c1 | 120 | > 1 | Reduction [3]: 17% |
| Cc1cc(C)c(NC(=O)N(Cc2cccc(-c3cc[nH]n3)c2)C2CCCCCC2)c(C)c1 | 65 | 0.097 | IC50 (Mus musculus): 0.46 µM |
| O=C(Nc1c(F)cc(F)cc1F)N(Cc1ccc(-c2ccsc2)cc1)C1CCCCCC1 | 23 | > 1 | Reduction (Rattus norvegicus [6]): inactive |
| CSc1cc(C)nc(SC)c1NC(=O)N(Cc1ccc(-c2cnn(C)c2)cc1)C1CCCCCC1 |  | > 0.1 | ED50 (Rattus norvegicus [7]): inactive |
| Cc1cc(C)c(NC(=O)N(Cc2cc(-c3ccccc3)on2)C2CCCCCC2)c(C)c1 | 61 | > 1 | Reduction [3]: 28% |
| Cc1cc(C)c(NC(=O)N(Cc2cc(-c3ccccc3)cs2)C2CCCCCC2)c(C)c1 | 36 | < 1 | Reduction [1]: 69% |

| SMILES | IC50 (O-acyltransferase) [nM] | ED50 [2] [mg/kg] | further results |
| --- | --- | --- | --- |
| Cc1cc(C)c(NC(=O)N(Cc2cccc(-c3cc[nH]n3)c2)C2CCCCC2)c(C)c1 | 39 | 0.12 |  |
| CSc1cc(C)nc(SC)c1NC(=O)N(Cc1ccccc1)Cc1cccc(-c2cnn(C)c2)c1 |  | > 0.1 | Reduction (Rattus norvegicus [5]): 43% |
| Cc1cc(C)c(NC(=O)N(Cc2cccc(-c3ccn(C)n3)c2)C2CCCCCC2)c(C)c1 | 42 | < 1 | Reduction [1]: 78% |
| CSc1cc(C)nc(SC)c1NC(=O)N(Cc1ccccc1)Cc1cccc(-c2ccn(C)n2)c1 | 73 | < 1 | Reduction [1]: 77% |
| O=C(Nc1c(F)cc(F)cc1F)N(Cc1ccc(-n2cccc2)cc1)C1CCCCCC1 | 27 | > 1 | Reduction [3]: 21% |
| Cc1cc(C)c(NC(=O)N(Cc2ccc(-n3cncn3)cc2)C2CCCCCC2)c(C)c1 | 26 | > 1 | Reduction [3]: 19% |
| Cc1cc(C)c(NC(=O)N(Cc2cccc(-c3cc[nH]n3)c2)C2CCCC2)c(C)c1 | 22 | < 1 | Reduction [1]: 76% |
| COc1cccc(CN(Cc2cccc(-c3cc[nH]n3)c2)C(=O)Nc2c(SC)cc(C)nc2SC)c1 |  | > 0.1 | Reduction (Rattus norvegicus [5]): 13% |
| COc1ccc(CN(Cc2cccc(-c3cc[nH]n3)c2)C(=O)Nc2c(SC)cc(C)nc2SC)cc1 | 200 | < 0.1 |  |
| Cc1cc(C)c(NC(=O)N(Cc2cccc(-c3cnn(C)c3)c2)C2CCCCCC2)c(C)c1 | 44 | < 1 | Reduction [1]: 74% |
| O=C(Nc1c(F)cc(F)cc1F)N(Cc1ccc(-c2ccccn2)cc1)C1CCCCCC1 | 25 | > 1 | Reduction [3]: 30% |
| CSc1cc(C)nc(SC)c1NC(=O)N(Cc1cccc(-c2cnn(C)c2)c1)C1CCCCCC1 |  | > 0.1 | Reduction (Rattus norvegicus [5]): 44% |
| CC(C)c1cccc(C(C)C)c1OC(=O)NS(=O)(=O)Oc1c(C(C)C)cccc1C(C)C | 4000 | 0.61 | IC50 (Mus musculus): 55 µM |
| Cc1cc(C)c(NC(=O)N(Cc2ccc(-c3ccccc3)o2)C2CCCCCC2)c(C)c1 | 44 | < 1 | Reduction [1]: 68% |
| Cc1cc(C)c(NC(=O)N(Cc2ccc(-c3cccs3)cc2)C2CCCCCC2)c(C)c1 | 22 | 0.28 |  |
| CSc1cc(C)nc(SC)c1NC(=O)N(Cc1ccc(N(C)C)cc1)Cc1cccc(-c2cc[nH]n2)c1 | 72 | < 0.1 |  |
| O=C(Nc1c(F)cc(F)cc1F)N(Cc1ccccc1)Cc1cccc(-c2cc[nH]n2)c1 | 14 | 0.096 |  |
| COc1ccccc1CN(Cc1cccc(-c2cc[nH]n2)c1)C(=O)Nc1c(SC)cc(C)nc1SC |  | > 0.1 | ED50 (Rattus norvegicus [7]): inactive |

Now from value to compound, other results behind:

| IC50 (O-acyltransferase) [nM] | ED50 [2] [mg/kg] | SMILES | further results |
| --- | --- | --- | --- |
| 20 | 0.17 | Cc1cc(C)c(NC(=O)N(Cc2cccc(-n3cccc3)c2)C2CCCCCC2)c(C)c1 |  |
| 46 | < 1 | Cc1cc(C)c(NC(=O)N(Cc2ccc(-c3ccccc3)s2)C2CCCCCC2)c(C)c1 | Reduction [1]: 60% |
| 21 | > 1 | Cc1cc(C)c(NC(=O)N(Cc2ccccc2)Cc2cccc(-c3cc[nH]n3)c2)c(C)c1 | Reduction [3]: 36% |
| 27 | < 0.32 | CSc1cc(C)nc(SC)c1NC(=O)N(Cc1ccccc1)Cc1ccc(-c2ccnn2C)cc1 | Reduction (Rattus norvegicus [4]): 86% |
|  | > 0.1 | CSc1cc(C)nc(SC)c1NC(=O)N(Cc1ccccc1)Cc1ccc(-c2cnn(C)c2)cc1 | Reduction (Rattus norvegicus [5]): 29% |
| 52 | > 1 | Cc1cc(C)c(NC(=O)N(Cc2ccc(-c3cc[nH]n3)cc2)C2CCCCCC2)c(C)c1 | Reduction [3]: 17% |
| 260 |  | Cc1cc(C)c(NC(=O)N(Cc2ccc(-c3ccccc3)nc2)C2CCCCCC2)c(C)c1 |  |
| 250 | < 0.1 | CSc1cc(C)nc(SC)c1NC(=O)N(Cc1ccc(F)cc1)Cc1cccc(-c2cc[nH]n2)c1 |  |
| 55 | < 0.32 | CSc1cc(C)nc(SC)c1NC(=O)N(Cc1ccccc1)Cc1ccc(-c2cc[nH]n2)cc1 | Reduction (Rattus norvegicus [4]): 58% |
| 100 | < 0.32 | CSc1cc(C)nc(SC)c1NC(=O)N(Cc1ccc(-c2cc[nH]n2)cc1)C1CCCCCC1 | Reduction (Rattus norvegicus [4]): 77% |
| 47 | > 1 | Cc1cc(C)c(NC(=O)N(Cc2ccc(-n3ccnc3)cc2)C2CCCCCC2)c(C)c1 | Reduction [3]: 26% |
| 200 | > 1 | Cc1cc(C)c(NC(=O)N(Cc2ccc(-c3cnco3)cc2)C2CCCCCC2)c(C)c1 | Reduction [3]: 13% |
| 180 |  | Cc1cc(C)c(NC(=O)N(Cc2cccc(-c3csc(C)n3)c2)C2CCCCCC2)c(C)c1 |  |
| 30 | 0.034 | CSc1cc(C)nc(SC)c1NC(=O)N(Cc1ccc(Oc2ccc(F)cc2)cc1)C1CCCCCC1 |  |
| 19 | 0.51 | Cc1cc(C)c(NC(=O)N(Cc2ccc(-c3ccsc3)cc2)C2CCCCCC2)c(C)c1 |  |
| 38 | 0.19 | Cc1cc(C)c(NC(=O)N(Cc2cccc(-c3cn[nH]c3)c2)C2CCCCCC2)c(C)c1 |  |
| 47 | 0.31 | Cc1cc(C)c(NC(=O)N(Cc2ccc(-c3cnn(C)c3)cc2)C2CCCCCC2)c(C)c1 |  |
|  | < 0.32 | O=C(Nc1c(F)cc(F)cc1F)N(Cc1ccc(F)cc1)Cc1cccc(-c2cc[nH]n2)c1 | Reduction (Rattus norvegicus [4]): 64% |
| 130 | > 1 | Cc1cc(C)c(NC(=O)N(Cc2ccc(-n3nccn3)cc2)C2CCCCCC2)c(C)c1 | Reduction [3]: 11% |
| 520 |  | Cc1cc(C)c(NC(=O)N(Cc2cc(-c3ccccc3)[nH]n2)C2CCCCCC2)c(C)c1 |  |
| 24 | < 1 | Cc1cc(C)c(NC(=O)N(Cc2ccc(-c3ccnn3C)cc2)C2CCCCCC2)c(C)c1 | Reduction [1]: 64% |
| 18 | > 1 | O=C(Nc1c(F)cc(F)cc1F)N(Cc1ccc(-c2cccs2)cc1)C1CCCCCC1 | Reduction [3]: 33% |
| 100 | < 1 | Cc1cc(C)c(NC(=O)N(Cc2cccc(-c3nnn(C)n3)c2)C2CCCCCC2)c(C)c1 | Reduction [1]: 84% |
|  | > 0.1 | CSc1cc(C)nc(SC)c1NC(=O)N(CCc1ccccc1)Cc1cccc(-c2cc[nH]n2)c1 | ED50 (Rattus norvegicus [7]): inactive |
| 130 | 0.58 | Cc1cc(C)c(NC(=O)N(Cc2ccc(-c3cccnc3)cc2)C2CCCCCC2)c(C)c1 |  |
| 57 | > 1 | Cc1cc(C)c(NC(=O)N(Cc2ccc(N3CCN(C)CC3)cc2)C2CCCCCC2)c(C)c1 | Reduction [3]: 23% |
| 270 | > 1 | Cc1cc(C)c(NC(=O)N(Cc2ccc(-c3cn[nH]c3)cc2)C2CCCCCC2)c(C)c1 | Reduction [3]: 8% |
